The record followed here is ChEMBL document CHEMBL3875201, “Synthesis and in vitro antiviral evaluation of 4-substituted 3,4-dihydropyrimidinones” (Bioorg Med Chem Lett, 2017).

A value given as a limit tells only on which side of the number the result lay.

Data set [1] is described as follows: Cytotoxicity against African green monkey Vero cells assessed as alterations in cell morphology by microscopic analysis. It counts as toxicity, cell-based. The note with it: chlorocebus sabaeus. An outline of the steps: (§1)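 Compound added to subconfluent cell monolayers in 96-well plates together with virus (CPE reduction assay format); after 3–5 days incubation, cultures inspected by microscopy. MCC taken as compound concentration producing minimal alterations in cell morphology.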

In data set [2] the test system is Human respirovirus 3. The data set is described as follows: Antiviral activity against Para-influenza-3 virus infected in African green monkey Vero cells assessed as protection against virus-induced cytopathic effect measured after 3 to 5 days by microscopic analysis. It counts as functional, cell-based. The note with it: Human respirovirus 3, Vero. Background: Cytopathic effects are the visible damage that an infection or toxin causes in cultured cells.

For data set [3], the system named is Mammalian orthoreovirus 1. Description: Antiviral activity against Reovirus-1 infected in African green monkey Vero cells assessed as protection against virus-induced cytopathic effect measured after 3 to 5 days by microscopic analysis. It counts as functional, cell-based. The note with it: Mammalian orthoreovirus 1, Vero.
Data set [4] concerns Sindbis virus. Description: Antiviral activity against Sindbis virus infected in African green monkey Vero cells assessed as protection against virus-induced cytopathic effect measured after 3 to 5 days by microscopic analysis. It counts as functional, cell-based.
The test system of data set [5] is Coxsackievirus B4. Description: Antiviral activity against Coxsackie virus B4 infected in African green monkey Vero cells assessed as protection against virus-induced cytopathic effect measured after 3 to 5 days by microscopic analysis. It counts as functional, cell-based. The note with it: Enterovirus B.
The test system of data set [6] is Punta Toro virus. Description: Antiviral activity against Punta Toro virus infected in African green monkey Vero cells assessed as protection against virus-induced cytopathic effect measured after 3 to 5 days by microscopic analysis. It counts as functional, cell-based.
Data set [7] concerns Yellow fever virus. The data set is described as follows: Antiviral activity against Yellow fever virus infected in African green monkey Vero cells assessed as protection against virus-induced cytopathic effect measured after 3 to 5 days by microscopic analysis. It counts as functional, cell-based.
Data set [8] can be described thus: Cytotoxicity against human HeLa cells assessed as alterations in cell morphology by microscopic analysis. It counts as toxicity, cell-based. An outline of the steps:
as §1

A short description of data set [9]: Cytotoxicity against MDCK cells assessed as alterations in cell morphology by microscopic analysis. It counts as toxicity, cell-based, Canis lupus familiaris. The note with it: dog. An outline of the steps: as §1
A short description of data set [10]: Cytotoxicity against HEL cells assessed as alterations in cell morphology by microscopic analysis. It counts as toxicity, cell-based. As to conditions: human. An outline of the steps:
as §1

A short description of data set [11]: Cytotoxicity against cat CRFK cells assessed as by MTS cell viability assay. It counts as toxicity, cell-based, Felis catus. (In general: Tetrazolium assays rely on reduction of a dye to a coloured formazan, in cell work by metabolically active cells.)
Data set [12] is described as follows: Cytotoxicity against human MT4 cells by MTS cell viability assay. It counts as toxicity, cell-based.
For data set [13], the system named is Human alphaherpesvirus 3. The data set is described as follows: Antiviral activity against Varicella zoster virus infected in HEL cells assessed as protection against virus-induced cytopathic effect at 100 uM measured after 3 to 5 days by microscopic analysis. It counts as functional, cell-based. The note with it: Human alphaherpesvirus 3, HEL. An outline of the steps: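 HEL fibroblasts, subconfluent, were exposed to compound plus virus together. After 3–5 days CPE was scored microscopically as protection against virus-induced cell damage. EC50 is the concentration giving 50% protection; MCC is the concentration causing minimal morphology change by microscopy.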

Data set [14] has as its system Punta Toro virus. The data set is described as follows: Potency index, ratio of Dextran sulphate EC50 to test compound EC50 for Punta Toro virus infected in African green monkey Vero cells. It counts as functional.
Data set [15] has as its system Punta Toro virus. The data set is described as follows: Potency index, ratio of mycophenolic acid EC50 to test compound EC50 for Punta Toro virus infected in African green monkey Vero cells. It counts as functional.
In data set [16] the test system is Punta Toro virus. Description: Potency index, ratio of ribavirin EC50 to test compound EC50 for Punta Toro virus infected in African green monkey Vero cells. It counts as functional.
Data set [17] is described as follows: Selectivity index, ratio of MCC for African green monkey Vero cells to EC50 for Punta Toro virus infected in African green monkey Vero cells. It counts as toxicity, cell-based.
The subject of data set [18] is Punta Toro virus. The data set is described as follows: Antiviral activity against Punta Toro virus infected in African green monkey Vero cells assessed as protection against virus-induced cytopathic effect at 20 uM measured after 3 to 5 days by microscopic analysis. It counts as functional.
For data set [19], the system named is Rift Valley fever virus. The data set is described as follows: Antiviral activity against RVFV MP-12 infected in African green monkey Vero cells assessed as protection against virus-induced cytopathic effect at 100 uM measured after 3 to 5 days by microscopic analysis. It counts as functional.

As a reminder, the EC50 is the concentration that produces a half-maximal response. One may read the CC50 as the concentration that lowers cell viability or growth by half. In the case of `CCOC(=O)C1=C(C)NC(=O)NC1c1ccc(O)cc1` (centres undefined), the MCC in [1], in [8], in data set [9] and in data set [10] was greater than 100 µM each time. Besides, the concentration for a half-maximal effect (EC50) in [2], in data set [3], in data set [4], in data set [5], in data set [6] and in data set [7] was greater than 100 µM throughout. The values for the CC50 in data set [11] and in data set [12] were greater than 100 µM and greater than 125 µM, respectively.

As to `CCOC(=O)C1=C(C)NC(=O)NC1c1ccc(N(C)C)cc1` (centres undefined), the MCC in data set [1] is 100 µM; in data set [8], greater than 100 µM; in data set [9], greater than 100 µM; in data set [10], greater than 100 µM. Further, the EC50 in data set [2], in data set [3], in data set [4], in data set [5], in data set [6] and in data set [7] was greater than 100 µM throughout. In addition, the CC50 in data set [11] is greater than 100 µM; in [12], greater than 125 µM.

Take `CCOC(=O)C1=C(C)NC(=O)NC1c1ccc(OC)cc1` (centres undefined): in data set [3], the EC50 is greater than 100 µM. Further, the MCC in [8] and in data set [9] was greater than 100 µM throughout.

On to `NC(=O)c1ncn([C@@H]2O[C@H](CO)[C@@H](O)[C@H]2O)n1` [RIBAVIRIN], for which the MCC in data set [1] was greater than 250 µM. Besides, the EC50 in data set [2] was 112 µM; in data set [3], greater than 250 µM; in data set [4], greater than 250 µM; in data set [5], greater than 250 µM; in [6] it was 50 µM.

For `CCOC(=O)C1=C(C)NC(=O)NC1c1ccc(Cl)cc1` (centres undefined), the MCC in data set [8], in data set [9] and in data set [10] was greater than 100 µM in each case.

Turning to `CCOC(=O)C1C2NC(=O)NC1(C)Oc1ccccc12` (centres undefined), the MCC in data set [1], in data set [8], in data set [9] and in [10] was greater than 100 µM throughout. Besides, the EC50 in [2], in data set [3], in data set [4], in data set [5], in data set [6] and in data set [7] was greater than 100 µM each time. For the same compound, the CC50 in data set [11] is greater than 100 µM; in data set [12], greater than 125 µM.

For `CCOC(=O)C1=C(C)NC(=O)NC1/C=C/c1ccccc1` (centres undefined), the MCC was 100 µM in [1], no less than 100 µM in [8], greater than 100 µM in data set [9] and no less than 100 µM in [10]. Moreover, the EC50 in data set [2], in data set [3], in data set [4], in [5], in [6] and in data set [7] was greater than 100 µM in each case. In data set [13], the EC50 amounted to 57 µM. Further, the results for the CC50 in [11] and in [12] were greater than 100 µM and greater than 125 µM, respectively.

For `CCOC(=O)C1=C(C)NC(=O)NC1c1ccc(Br)cc1` (centres undefined), the MCC in [8], in [9] and in [10] was greater than 100 µM in each case.

Consider `CCCCCCCCCCCC1NC(=O)NC(C)=C1C(=O)OCC` (centres undefined), for which the MCC in data set [1] is no less than 100 µM; in [8], greater than 100 µM; in data set [9] it was greater than 100 µM; in data set [10], 100 µM. The half-maximal effective concentration (EC50) in data set [2] was greater than 100 µM; in data set [3], greater than 100 µM; in data set [4] it was greater than 100 µM; in data set [5] it was greater than 100 µM; in [6], 3 µM; in [7], greater than 100 µM. Further, the Activity result in data set [6] is “Dose-dependent effect”; in data set [18] it was 81%; in data set [19], 40 - 50%. The results for the CC50 in data set [11] and in [12] were greater than 100 µM and 50 µM, respectively. The “Ratio EC50” value in data set [14] came to 7; in [15], 7; in data set [16], 17. The “Selectivity Index” value in data set [17] is reported as “>= 33”.

Regarding `COc1c(C)c2c(c(O)c1C/C=C(\C)CCC(=O)O)C(=O)OC2` [MYCOPHENOLIC ACID], the MCC in data set [1] was greater than 100 µM. In addition, the concentration giving a half-maximal response (EC50) in data set [2] was 0.8 µM; in data set [3] it was 1.8 µM; in data set [4], 4 µM; in data set [5], greater than 250 µM; in data set [6] it was 20 µM; in data set [7] it was 4 µM.

In the case of `CCOC(=O)C1=C(C)NC(=O)NC1c1ccccc1Cl` (centres undefined), the MCC in data set [1], in [8], in data set [9] and in [10] was greater than 100 µM each time. Moreover, the EC50 in data set [2], in data set [3], in data set [4], in data set [5], in [6] and in data set [7] was greater than 100 µM throughout. The CC50 is greater than 100 µM in [11] and 96 µM in data set [12].

`CCOC(=O)C1=C(C)NC(=O)NC1c1cccs1` (centres undefined): the MCC in [1], in data set [8], in [9] and in data set [10] was greater than 100 µM each time. Moreover, the EC50 in data set [2], in data set [3], in data set [4], in data set [5], in data set [6] and in [7] was greater than 100 µM throughout. Moreover, the figures for the CC50 in data set [11] and in data set [12] were greater than 100 µM and greater than 125 µM, respectively.

Regarding `CCOC(=O)C1=C(C)NC(=O)NC1c1ccccc1` (centres undefined), the half-maximal effective concentration (EC50) in data set [2] and in [3] was greater than 100 µM throughout. For the same compound, the MCC in [8] and in data set [9] was greater than 100 µM in each case.

On to `CCOC(=O)C1=C(C)NC(=O)NC1CC(C)C` (centres undefined), for which the MCC in [1], in data set [8], in [9] and in [10] was greater than 100 µM each time. Besides, the EC50 in [2], in data set [3], in data set [4], in data set [5], in data set [6] and in [7] was greater than 100 µM each time. The CC50 was greater than 100 µM in [11] and greater than 125 µM in data set [12].

Take `CCOC(=O)C1=C(C)NC(=O)NC1`: the MCC in [1], in data set [8], in [9] and in [10] was greater than 100 µM in each case. The EC50 in data set [2], in data set [3], in [4], in data set [5], in [6] and in data set [7] was greater than 100 µM each time. For the same compound, the 50% cytotoxic concentration (CC50) is greater than 100 µM in data set [11] and greater than 125 µM in data set [12].

On to `CCOC(=O)C1=C(C)NC(=O)NC1C` (centres undefined), for which the MCC in data set [1], in [8], in [9] and in data set [10] was greater than 100 µM each time. Also, the EC50 in [2], in data set [3], in [4], in [5], in [6] and in data set [7] was greater than 100 µM in each case. Moreover, the CC50 is greater than 100 µM in data set [11] and greater than 125 µM in [12].
